Laboratory results reported in ChEMBL document CHEMBL1275486, “Kinetic characterization of VIM-7, a divergent member of the VIM metallo-beta-lactamase family” (Antimicrob Agents Chemother, 2008).

Columns and labels:
Escherichia coli [1] = assay: Activity of Escherichia coli beta-lactamase VIM-1 by spectrophotometry
Escherichia coli [2] = assay: Ratio of Kcat to Km for Escherichia coli beta-lactamase VIM-1 by spectrophotometry
[3] = tested on: CC(=O)OCC1=C(C(=O)O)N2C(=O)[C@@H](NC(=O)Cc3cccs3)[C@H]2SC1; assay: (§1) Activity of Pseudomonas aeruginosa beta-lactamase VIM-7 by spectrophotometry; conditions: 07-406
Procedure, shortened: (§2)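 Recombinant enzyme was expressed in E. coli BL21(DE3) from pET-26b and purified from the periplasm to >99%, with concentration taken from A280. Hydrolysis was followed spectrophotometrically at 25°C in 50 mM sodium cacodylate pH 7.0 with 100 μM ZnCl2 and 0.1 mg/ml BSA. Km and kcat came from initial velocity versus substrate concentration. Some Km values were taken as competitive Ki against nitrocefin reporter.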

[4] = tested on: CC(C)(O/N=C(\C(=O)N[C@@H]1C(=O)N2C(C(=O)[O-])=C(C[n+]3ccccc3)CS[C@H]12)c1csc(N)n1)C(=O)O; assay: as §1; conditions: 07-406; procedure, shortened: as §2
[5] = tested on: CC1(C)S[C@@H]2[C@H](NC(=O)C(C(=O)O)c3ccccc3)C(=O)N2[C@H]1C(=O)O; assay: as §1; conditions: 07-406; procedure, shortened: as §2
[6] = tested on: CC1(C)S[C@@H]2[C@H](NC(=O)Cc3ccccc3)C(=O)N2[C@H]1C(=O)O; assay: as §1; conditions: 07-406; procedure, shortened: as §2
[7] = tested on: CC1(C)S[C@@H]2[C@H](NC(=O)[C@H](N)c3ccccc3)C(=O)N2[C@H]1C(=O)O; assay: as §1; conditions: 07-406; procedure, shortened: as §2
[8] = tested on: CC1(C)S[C@@H]2[C@H](NC(=O)[C@H](NC(=O)N3CCNC3=O)c3ccccc3)C(=O)N2[C@H]1C(=O)O; assay: as §1; conditions: 07-406; procedure, shortened: as §2
[9] = tested on: CC1(C)[C@H](C(=O)O)N2C(=O)C[C@H]2S1(=O)=O; assay: as §1; conditions: 07-406; procedure, shortened: as §2
[10] = tested on: CCN1CCN(C(=O)N[C@@H](C(=O)N[C@@H]2C(=O)N3[C@@H]2SC(C)(C)[C@@H]3C(=O)O)c2ccccc2)C(=O)C1=O; assay: as §1; conditions: 07-406; procedure, shortened: as §2
[11] = tested on: CO/N=C(\C(=O)N[C@@H]1C(=O)N2C(C(=O)O)=C(COC(C)=O)CS[C@H]12)c1csc(N)n1; assay: as §1; conditions: 07-406; procedure, shortened: as §2
[12] = tested on: CO/N=C(\C(=O)N[C@@H]1C(=O)N2C(C(=O)O)=C(COC(N)=O)CS[C@H]12)c1ccco1; assay: as §1; conditions: 07-406; procedure, shortened: as §2
[13] = tested on: CO/N=C(\C(=O)N[C@@H]1C(=O)N2C(C(=O)[O-])=C(C[N+]3(C)CCCC3)CS[C@H]12)c1csc(N)n1; assay: as §1; conditions: 07-406; procedure, shortened: as §2
[14] = tested on: CO[C@@]1(NC(=O)C(C(=O)O)c2ccc(O)cc2)C(=O)N2C(C(=O)O)=C(CSc3nnnn3C)CO[C@@H]21; assay: as §1; conditions: 07-406; procedure, shortened: as §2
[15] = tested on: CO[C@@]1(NC(=O)Cc2cccs2)C(=O)N2C(C(=O)O)=C(COC(N)=O)CS[C@@H]21; assay: as §1; conditions: 07-406; procedure, shortened: as §2
[16] = tested on: C[C@@H](O)[C@H]1C(=O)N2C(C(=O)O)=C(SCCNC=N)C[C@H]12; assay: as §1; conditions: 07-406; procedure, shortened: as §2
[17] = tested on: C[C@@H](O)[C@H]1C(=O)N2C(C(=O)O)=C(S[C@@H]3CN[C@H](C(=O)N(C)C)C3)[C@H](C)[C@H]12; assay: as §1; conditions: 07-406; procedure, shortened: as §2
[18] = tested on: C[C@@H](O)[C@H]1C(=O)N2C(C(=O)O)=C(S[C@@H]3CN[C@H](C(=O)Nc4cccc(C(=O)O)c4)C3)[C@H](C)[C@H]12; assay: as §1; conditions: 07-406; procedure, shortened: as §2
[19] = tested on: C[C@H]1[C@H](NC(=O)/C(=N\OC(C)(C)C(=O)O)c2csc(N)n2)C(=O)N1S(=O)(=O)O; assay: as §1; conditions: 07-406; procedure, shortened: as §2
[20] = tested on: C[C@]1(Cn2ccnn2)[C@H](C(=O)O)N2C(=O)C[C@H]2S1(=O)=O; assay: as §1; conditions: 07-406; procedure, shortened: as §2
[21] = tested on: Cc1onc(-c2ccccc2Cl)c1C(=O)N[C@@H]1C(=O)N2[C@@H]1SC(C)(C)[C@@H]2C(=O)O; assay: as §1; conditions: 07-406; procedure, shortened: as §2
[22] = tested on: O=C(Cc1cccs1)N[C@@H]1C(=O)N2C(C(=O)O)=C(/C=C/c3ccc([N+](=O)[O-])cc3[N+](=O)[O-])CS[C@H]12; assay: as §1; conditions: 07-406; procedure, shortened: as §2
[23] = tested on: O=C(Cc1cccs1)N[C@@H]1C(=O)N2C(C(=O)[O-])=C(C[n+]3ccccc3)CS[C@H]12; assay: as §1; conditions: 07-406; procedure, shortened: as §2
[24] = tested on: O=C(O)[C@H]1/C(=C/CO)O[C@@H]2CC(=O)N21; assay: as §1; conditions: 07-406; procedure, shortened: as §2
[25] = tested on: CC(=O)OCC1=C(C(=O)O)N2C(=O)[C@@H](NC(=O)Cc3cccs3)[C@H]2SC1; assay: (§3) Ratio of Kcat to Km for Pseudomonas aeruginosa beta-lactamase VIM-7 by spectrophotometry; conditions: 07-406; procedure, shortened: as §2
[26] = tested on: CC(C)(O/N=C(\C(=O)N[C@@H]1C(=O)N2C(C(=O)[O-])=C(C[n+]3ccccc3)CS[C@H]12)c1csc(N)n1)C(=O)O; assay: as §3; conditions: 07-406; procedure, shortened: as §2
[27] = tested on: CC1(C)S[C@@H]2[C@H](NC(=O)C(C(=O)O)c3ccccc3)C(=O)N2[C@H]1C(=O)O; assay: as §3; conditions: 07-406; procedure, shortened: as §2
[28] = tested on: CC1(C)S[C@@H]2[C@H](NC(=O)Cc3ccccc3)C(=O)N2[C@H]1C(=O)O; assay: as §3; conditions: 07-406; procedure, shortened: as §2
[29] = tested on: CC1(C)S[C@@H]2[C@H](NC(=O)[C@H](N)c3ccccc3)C(=O)N2[C@H]1C(=O)O; assay: as §3; conditions: 07-406; procedure, shortened: as §2
[30] = tested on: CC1(C)S[C@@H]2[C@H](NC(=O)[C@H](NC(=O)N3CCNC3=O)c3ccccc3)C(=O)N2[C@H]1C(=O)O; assay: as §3; conditions: 07-406; procedure, shortened: as §2
[31] = tested on: CC1(C)[C@H](C(=O)O)N2C(=O)C[C@H]2S1(=O)=O; assay: as §3; conditions: 07-406; procedure, shortened: as §2
[32] = tested on: CCN1CCN(C(=O)N[C@@H](C(=O)N[C@@H]2C(=O)N3[C@@H]2SC(C)(C)[C@@H]3C(=O)O)c2ccccc2)C(=O)C1=O; assay: as §3; conditions: 07-406; procedure, shortened: as §2
[33] = tested on: CO/N=C(\C(=O)N[C@@H]1C(=O)N2C(C(=O)O)=C(COC(C)=O)CS[C@H]12)c1csc(N)n1; assay: as §3; conditions: 07-406; procedure, shortened: as §2
[34] = tested on: CO/N=C(\C(=O)N[C@@H]1C(=O)N2C(C(=O)O)=C(COC(N)=O)CS[C@H]12)c1ccco1; assay: as §3; conditions: 07-406; procedure, shortened: as §2
[35] = tested on: CO/N=C(\C(=O)N[C@@H]1C(=O)N2C(C(=O)[O-])=C(C[N+]3(C)CCCC3)CS[C@H]12)c1csc(N)n1; assay: as §3; conditions: 07-406; procedure, shortened: as §2
[36] = tested on: CO[C@@]1(NC(=O)C(C(=O)O)c2ccc(O)cc2)C(=O)N2C(C(=O)O)=C(CSc3nnnn3C)CO[C@@H]21; assay: as §3; conditions: 07-406; procedure, shortened: as §2
[37] = tested on: CO[C@@]1(NC(=O)Cc2cccs2)C(=O)N2C(C(=O)O)=C(COC(N)=O)CS[C@@H]21; assay: as §3; conditions: 07-406; procedure, shortened: as §2
[38] = tested on: C[C@@H](O)[C@H]1C(=O)N2C(C(=O)O)=C(SCCNC=N)C[C@H]12; assay: as §3; conditions: 07-406; procedure, shortened: as §2
[39] = tested on: C[C@@H](O)[C@H]1C(=O)N2C(C(=O)O)=C(S[C@@H]3CN[C@H](C(=O)N(C)C)C3)[C@H](C)[C@H]12; assay: as §3; conditions: 07-406; procedure, shortened: as §2
[40] = tested on: C[C@@H](O)[C@H]1C(=O)N2C(C(=O)O)=C(S[C@@H]3CN[C@H](C(=O)Nc4cccc(C(=O)O)c4)C3)[C@H](C)[C@H]12; assay: as §3; conditions: 07-406; procedure, shortened: as §2
[41] = tested on: C[C@]1(Cn2ccnn2)[C@H](C(=O)O)N2C(=O)C[C@H]2S1(=O)=O; assay: as §3; conditions: 07-406; procedure, shortened: as §2
[42] = tested on: Cc1onc(-c2ccccc2Cl)c1C(=O)N[C@@H]1C(=O)N2[C@@H]1SC(C)(C)[C@@H]2C(=O)O; assay: as §3; conditions: 07-406; procedure, shortened: as §2
[43] = tested on: O=C(Cc1cccs1)N[C@@H]1C(=O)N2C(C(=O)O)=C(/C=C/c3ccc([N+](=O)[O-])cc3[N+](=O)[O-])CS[C@H]12; assay: as §3; conditions: 07-406; procedure, shortened: as §2
[44] = tested on: O=C(Cc1cccs1)N[C@@H]1C(=O)N2C(C(=O)[O-])=C(C[n+]3ccccc3)CS[C@H]12; assay: as §3; conditions: 07-406; procedure, shortened: as §2
[45] = tested on: O=C(O)[C@H]1/C(=C/CO)O[C@@H]2CC(=O)N21; assay: as §3; conditions: 07-406; procedure, shortened: as §2

Sequence of Metallo-b-lactamase (Pseudomonas aeruginosa), Q840P9 (Q840P9 whole entry): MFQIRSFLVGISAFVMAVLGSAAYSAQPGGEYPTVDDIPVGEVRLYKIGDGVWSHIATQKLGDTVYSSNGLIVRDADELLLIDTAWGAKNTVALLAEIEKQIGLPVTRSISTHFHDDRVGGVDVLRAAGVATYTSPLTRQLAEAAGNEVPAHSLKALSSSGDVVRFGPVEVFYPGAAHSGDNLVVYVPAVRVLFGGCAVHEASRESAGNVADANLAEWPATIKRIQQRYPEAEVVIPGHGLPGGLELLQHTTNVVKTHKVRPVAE

CC1(C)S[C@@H]2[C@H](NC(=O)[C@H](N)c3ccccc3)C(=O)N2[C@H]1C(=O)O
Km (Escherichia coli [1]): 920 µM | kcat (Escherichia coli [1]): 35 s⁻¹ | kcat/Km (Escherichia coli [2]): 38000 M⁻¹ s⁻¹

C[C@H]1[C@H](NC(=O)/C(=N\OC(C)(C)C(=O)O)c2csc(N)n2)C(=O)N1S(=O)(=O)O
Km (Escherichia coli [1]): > 1000 µM | kcat (Escherichia coli [1]): < 0.01 s⁻¹

CO/N=C(\C(=O)N[C@@H]1C(=O)N2C(C(=O)[O-])=C(C[N+]3(C)CCCC3)CS[C@H]12)c1csc(N)n1
Km (Escherichia coli [1]): 150 µM | kcat (Escherichia coli [1]): 550 s⁻¹ | kcat/Km (Escherichia coli [2]): 3.7e+06 M⁻¹ s⁻¹

Metallo-b-lactamase (Pseudomonas aeruginosa), Q840P9
Km [3]: 45 µM | kcat [3]: 180 s⁻¹ | Km [4]: 120 µM | kcat [4]: 1.4 s⁻¹ | Km [5]: 84 µM | kcat [5]: 1200 s⁻¹ | Km [6]: 17 µM | kcat [6]: 430 s⁻¹ | Km [7]: 15 µM | kcat [7]: 190 s⁻¹ | Km [8]: 66 µM | kcat [8]: 78 s⁻¹ | Km [9]: 740 µM | kcat [9]: 110 s⁻¹ | Km [10]: 26 µM | kcat [10]: 140 s⁻¹ | Km [11]: 22 µM | kcat [11]: 56 s⁻¹ | Km [12]: 29 µM | kcat [12]: 16 s⁻¹ | Km [13]: 580 µM | kcat [13]: 5.3 s⁻¹ | Km [14]: 75 µM | kcat [14]: 230 s⁻¹ | Km [15]: 68 µM | kcat [15]: 10 s⁻¹ | Km [16]: 27 µM | kcat [16]: 100 s⁻¹ | Km [17]: 38 µM | kcat [17]: 42 s⁻¹ | Km [18]: 28 µM | kcat [18]: 8 s⁻¹ | Km [19]: 2700 µM | Km [20]: 3500 µM | kcat [20]: 68 s⁻¹ | Km [21]: 860 µM | kcat [21]: 2500 s⁻¹ | Km [22]: 58 µM | kcat [22]: 1500 s⁻¹ | Km [23]: 250 µM | kcat [23]: 180 s⁻¹ | Km [24]: 940 µM | kcat [24]: 2.3 s⁻¹ | kcat/Km [25]: 4e+06 M⁻¹ s⁻¹ | kcat/Km [26]: 12000 M⁻¹ s⁻¹ | kcat/Km [27]: 1.4e+07 M⁻¹ s⁻¹ | kcat/Km [28]: 2.5e+07 M⁻¹ s⁻¹ | kcat/Km [29]: 1.3e+07 M⁻¹ s⁻¹ | kcat/Km [30]: 1.2e+06 M⁻¹ s⁻¹ | kcat/Km [31]: 150000 M⁻¹ s⁻¹ | kcat/Km [32]: 5.4e+06 M⁻¹ s⁻¹ | kcat/Km [33]: 2.6e+06 M⁻¹ s⁻¹ | kcat/Km [34]: 550000 M⁻¹ s⁻¹ | kcat/Km [35]: 9100 M⁻¹ s⁻¹ | kcat/Km [36]: 3.1e+06 M⁻¹ s⁻¹ | kcat/Km [37]: 150000 M⁻¹ s⁻¹ | kcat/Km [38]: 3.7e+06 M⁻¹ s⁻¹ | kcat/Km [39]: 1.1e+06 M⁻¹ s⁻¹ | kcat/Km [40]: 290000 M⁻¹ s⁻¹ | kcat/Km [41]: 19000 M⁻¹ s⁻¹ | kcat/Km [42]: 2.9e+06 M⁻¹ s⁻¹ | kcat/Km [43]: 2.6e+07 M⁻¹ s⁻¹ | kcat/Km [44]: 720000 M⁻¹ s⁻¹ | kcat/Km [45]: 2500 M⁻¹ s⁻¹

CC1(C)S[C@@H]2[C@H](NC(=O)C(C(=O)O)c3ccccc3)C(=O)N2[C@H]1C(=O)O (stereo not given in full)
Km (Escherichia coli [1]): 75 µM | kcat (Escherichia coli [1]): 170 s⁻¹ | kcat/Km (Escherichia coli [2]): 2.3e+06 M⁻¹ s⁻¹
